Consider 4 compounds from article PMC10764114 (ACS Omega, 2023).

In series [1] the test system is human embryonic kidney HEK293 cell line. The series can be described thus: MTT assay, cytotoxicity against normal HEK293 cells. Format: cell-based. The following applies: for cytotoxicity in noncancerous cells (HEK293): compared with malignant glioma U87 cells, 10-150 μM. The method, boiled down:
(§1)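 Cells grown in DMEM (4.5 g/L glucose, 10% FBS, 1% penicillin/streptomycin) at 37 °C, 5% CO₂. Seeded at 1 × 10³ cells/well and left 24 h to adhere. Test compound added at 10, 40, 80, 100 or 150 μM for 48 h (text also states MTT added 24 h post-dosing). MTT in PBS added for 3 h, formazan dissolved in DMSO for 30 min, OD read at 550 nm, % viability calculated from absorbance.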
In general terms: Tetrazolium dyes change colour on reduction, which living cells bring about.

Series [2] has as its system U87-malignant glioma (ATCC-HTB-14). Description: MTT assay, cytotoxicity against U87-malignant glioma cells. Format: cell-based, human. The following applies: for IC50: read-out: IC50 (μM ± SEM U87); for viability at 10 µM / viability at 40 µM / viability at 80 µM / viability at 100 µM / viability at 150 µM: read-out: % cell viability U87. The method, boiled down:
as §1

Series [3] in a line: MTT assay, cytotoxicity against normal HEK293 cells. Particulars: human, HEK293 cells. In kind it is cell-based, human. The method, boiled down: as §1
Where [4] appears, read: MTT assay, U87 malignant glioma cells, ± SEM.

Like-named read-outs stand apart in the source and are kept apart here.

Consider “2-(4-Isobutyl phenyl)-N′-(4-(2-(2-(4-isopropylbenzylidene)hydrazinyl)-2-oxoethoxy)benzylidene)propanehydrazide [5s]”, for which the “% cell viability HEK293” value in series [1] (concentration 10 (μM)) was determined as 58.72%; in series [1] (concentration 40 (μM)), 58.38%; in series [1] (concentration 80 (μM)) it was 51.45%; in series [1] (concentration 100 (μM)) it was 49.00%; in series [1] (concentration 150 (μM)), 39.29%. The “% cell viability U87” value in series [2] (concentration 10 (μM)) is 145.03%; in series [2] (concentration 40 (μM)), 93.13%; in series [2] (concentration 80 (μM)), 92.16%; in series [2] (concentration 100 (μM)), 78.36%; in series [2] (concentration 150 (μM)), 69.18%. For the same compound, in series [2] (setting [4]), the IC50 (usually the concentration that gives 50% inhibition) worked out at 43.73 ± 0.11 µM.
For “2-(4-Isobutyl phenyl)-N′-(4-(2-oxo-2-(2-(−3,4,5-trimethoxybenzylidene)hydrazinyl)ethoxy)benzylidene)propanehydrazide [5g]”, the “% cell viability HEK293” value is on record as 86.66% in series [1] (concentration 10 (μM)); 75.46% in series [1] (concentration 40 (μM)); 62.21% in series [1] (concentration 80 (μM)); 62.12% in series [1] (concentration 100 (μM)); 56.11% in series [1] (concentration 150 (μM)). The “% cell viability U87” value worked out at 56.40% in series [2] (concentration 10 (μM)); 47.40% in series [2] (concentration 40 (μM)); 39.45% in series [2] (concentration 80 (μM)); 33.32% in series [2] (concentration 100 (μM)); 30.90% in series [2] (concentration 150 (μM)). For the same compound, the IC50 in series [2] (setting [4]) worked out at 39.94 ± 0.16 µM.
With `CC(C)Cc1ccc(C(C)C(=O)NN=Cc2ccc(OCC(=O)NN=Cc3ccc(O)cc3O)cc2)cc1` (stereo not shown) [5e, N′-(4-(2-(2-(2,4-Dihydroxybenzylidene)hydrazinyl)-2-oxoethoxy)benzylidene)-2-(4-isobutylphenyl)propanehydrazide], the “cytotoxicity in noncancerous cells (HEK293)” value in series [1] is on record as “lower cytotoxicity”. Also, in series [3], the viability (as a rule, a read-out of living cells in per cent, often relative to untreated cells) at 48 h, 10 μM is 69.4%; the viability at 48 h, 40 μM was found to be 69.1%; the viability at 48 h, 80 μM was determined as 67.9%; the viability at 48 h, 100 μM was 62.1%. In addition, the viability at 48 h, 150 μM in series [3] was determined as 50.8%. Further, in series [2] (Homo sapiens, Glioma cell), the viability at 10 µM amounted to 43.4%, the viability at 40 µM was found to be 41%, the viability at 80 µM is 39.9% and the viability at 100 µM worked out at 28.5%. Moreover, in series [2] (Homo sapiens, Glioma cell), the viability at 150 µM was found to be 27.5% and the IC50 came to 5.75 ± 0.43 µM.
As for `COc1ccc(C=NNC(=O)COc2ccc(C=NNC(=O)C(C)c3ccc(CC(C)C)cc3)cc2)c(OC)c1` (stereo not shown) [5f, N′-(4-(2-(2-(2,4-Dimethoxybenzylidene)hydrazinyl)-2-oxoethoxy)benzylidene)-2-(4-isobutylphenyl)propanehydrazide], the “cytotoxicity in noncancerous cells (HEK293)” value in series [1] is recorded as “lower cytotoxicity”. In series [3], the viability at 48 h, 10 μM came out at 103%; the viability at 48 h, 40 μM was 79.2%; the viability at 48 h, 80 μM worked out at 71.9%; the viability at 48 h, 100 μM worked out at 69.9%. The viability at 48 h, 150 μM in series [3] is 63.5%. Moreover, in series [2] (Homo sapiens, Glioma cell), the viability at 10 µM stood at 54.1%, the viability at 40 µM was found to be 44.2%, the viability at 80 µM came to 38.7% and the viability at 100 µM was 29%. Also, in series [2] (Homo sapiens, Glioma cell), the viability at 150 µM came out at 21.6% and the concentration for half-maximal inhibition (IC50) came out at 24.2 ± 0.46 µM.
